The subject of data set [1] is Rattus norvegicus. The data set can be described thus: Oral bioavailability in rat at 10 mg/kg. The note with it: in vivo. It is filed as ADME, organism-based. In a few lines:
(§1)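 Rats dosed at 10 mg/kg by both iv and po routes, n = 3; plasma pharmacokinetic parameters derived from the iv/po study.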

For data set [2], the system named is Rattus norvegicus. The data set can be described thus: Volume of distribution at steady state in rat at 10 mg/kg, po and iv. Type of data set: ADME, organism-based. Set-up: dose 10 mg/kg, route oral. The note with it: in vivo. In a few lines: as §1
Data set [3] can be described thus: Half life in rat at 10 mg/kg, po and iv. It is filed as ADME, organism-based. The conditions noted are these: in vivo. Set-up: dose 10 mg/kg, route oral. The procedure, abridged: as §1
The test system of data set [4] is Rattus norvegicus. Description: AUC in rat at 10 mg/kg, po. Set-up: dose 10 mg/kg, route oral. Type of data set: ADME, organism-based, Plasma. The conditions noted are these: in vivo. The procedure, abridged:
as §1

For data set [5], the target named is Melanin-concentrating hormone receptor 1 (Homo sapiens, UniProt Q99705). Description: Displacement of Eu-MCH from human MCHR1 expressed in CHO cell membranes by TRF assay. In a few lines:
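Competitive binding on membranes of CHO cells expressing human MCH-R1, with Eu-labeled MCH as tracer; bound label read by time-resolved fluorometry, values given as IC50.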

Another data set has as its target CYP3A4 (Homo sapiens, UniProt P08684). Description: Inhibition of CYP3A4 (unknown origin) at 10 uM relative to control. Type of data set: ADME.
Another data set has as its target CYP2D6 (Homo sapiens, UniProt P10635). The data set can be described thus: Inhibition of CYP2D6 (unknown origin) at 10 uM relative to control. Type of data set: ADME.
Data set [6] in a line: Aqueous solubility of the compound. The note with it: buffer. It is filed as physicochemical.
Data set [7] can be described thus: Permeability of the compound by PAMPA. It is filed as ADME. The conditions noted are these: read-out: permeability. Background: The PAMPA barrier holds no transporters, so it reflects passive diffusion.
The nature of data set [8]: Metabolic stability in human liver microsomes measured for 30 mins. Type of data set: ADME, Microsome. The conditions noted are these: read-out: Stability. The procedure, abridged:
(§2)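 Test compound incubated 30 min with human or rat liver microsomes; stability given as percent remaining.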
Background: Liver microsomes are a subcellular fraction often used to study metabolism.

Data set [9] is described as follows: Metabolic stability in rat liver microsomes measured for 30 mins. It is filed as ADME, Microsome. The conditions noted are these: read-out: Stability. The procedure, abridged:
as §2

The results in this text go back to ChEMBL document CHEMBL2331540, “Synthesis and SAR study of pyrrolo[3,4-b]pyridin-7(6H)-one derivatives as melanin concentrating hormone receptor 1 (MCH-R1) antagonists” (Bioorg Med Chem Lett, 2013).

Each structure is given as a SMILES string. ≈ marks a conversion by molar mass, not a printed value. Some results are limits rather than exact numbers.

Melanin-concentrating hormone receptor 1, sequence (Q99705 whole entry): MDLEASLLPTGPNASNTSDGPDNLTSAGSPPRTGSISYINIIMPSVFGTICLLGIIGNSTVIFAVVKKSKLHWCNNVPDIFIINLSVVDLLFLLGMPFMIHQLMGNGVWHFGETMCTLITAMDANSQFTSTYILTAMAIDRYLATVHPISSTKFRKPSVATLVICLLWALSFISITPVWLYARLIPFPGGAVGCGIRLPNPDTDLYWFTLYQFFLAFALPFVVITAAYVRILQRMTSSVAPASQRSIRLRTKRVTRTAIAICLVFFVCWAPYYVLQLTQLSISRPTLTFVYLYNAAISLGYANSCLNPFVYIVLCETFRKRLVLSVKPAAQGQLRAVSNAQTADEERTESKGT
CYP2D6, sequence (P10635 whole entry): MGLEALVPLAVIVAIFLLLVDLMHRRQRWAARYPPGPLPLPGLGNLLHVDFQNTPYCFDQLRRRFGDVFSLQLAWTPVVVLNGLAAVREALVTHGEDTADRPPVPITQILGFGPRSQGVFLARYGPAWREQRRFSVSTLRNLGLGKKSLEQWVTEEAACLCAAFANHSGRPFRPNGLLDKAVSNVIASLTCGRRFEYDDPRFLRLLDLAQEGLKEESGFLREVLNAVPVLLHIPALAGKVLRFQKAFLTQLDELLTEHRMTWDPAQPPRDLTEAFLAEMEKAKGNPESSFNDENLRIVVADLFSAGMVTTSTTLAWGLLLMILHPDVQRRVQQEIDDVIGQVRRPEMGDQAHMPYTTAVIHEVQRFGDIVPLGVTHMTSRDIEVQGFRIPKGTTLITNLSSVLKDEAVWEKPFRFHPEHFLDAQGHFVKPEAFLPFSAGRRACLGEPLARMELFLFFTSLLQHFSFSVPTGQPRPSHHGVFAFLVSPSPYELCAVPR
CYP3A4, sequence (P08684 whole entry): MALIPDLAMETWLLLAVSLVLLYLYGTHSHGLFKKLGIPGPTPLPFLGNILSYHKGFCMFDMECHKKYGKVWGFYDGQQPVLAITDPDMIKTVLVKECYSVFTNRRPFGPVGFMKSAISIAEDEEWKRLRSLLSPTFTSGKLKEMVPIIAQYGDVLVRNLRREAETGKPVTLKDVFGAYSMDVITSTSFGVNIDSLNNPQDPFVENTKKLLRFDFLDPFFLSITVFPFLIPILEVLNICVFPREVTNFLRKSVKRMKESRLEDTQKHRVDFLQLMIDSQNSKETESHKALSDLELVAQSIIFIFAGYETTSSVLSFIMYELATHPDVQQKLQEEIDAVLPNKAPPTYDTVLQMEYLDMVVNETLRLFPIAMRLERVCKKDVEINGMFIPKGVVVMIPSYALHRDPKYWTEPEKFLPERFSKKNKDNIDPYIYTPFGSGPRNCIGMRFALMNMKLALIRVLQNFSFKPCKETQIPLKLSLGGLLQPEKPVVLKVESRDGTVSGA

`COc1cc(N2Cc3ccc(Sc4ccccc4)nc3C2=O)ccc1OCCN1CCCC1` had a F in the data set on Rattus norvegicus [1] of 35%. Also, the Vdss in the data set on Rattus norvegicus [2] turned out to be 22.7 L/kg. The half-life (commonly the time in which the quantity being followed falls by half) in data set [3] is 2.8 h. In the data set on Rattus norvegicus [4], the AUC (in general, the area under the concentration-time curve, a measure of exposure) was 320 ng·h/mL. The IC50 (in general, the concentration at which inhibition is half-maximal) in data set [5] stood at 20 nM.

Turning to `COc1cc(N2Cc3ccc(Sc4ccc(F)cc4)nc3C2=O)ccc1OCCN1CCCC1`, the inhibition at 10 µM at CYP3A4 and at CYP2D6 was < 10% throughout. Also, the solubility (as a rule, how much of the substance goes into solution per volume) in data set [6] is 104 µg/mL (≈ 217 µM). Also, the Papp in data set [7] stood at 1.9 ×10⁻⁶ cm/s. The remaining at 0.5 h in data set [8] worked out at 97%; in [9], 79%. Besides, in the data set with Rattus norvegicus [1], the F stood at 92%. In the data set with Rattus norvegicus [2], this compound returned a Vdss of 8.3 L/kg. For the same compound, the half-life in [3] is 3.4 h. This compound also yielded an exposure (AUC) in the data set on Rattus norvegicus [4] of 5700 ng·h/mL. The compound also displayed an IC50 in data set [5] of 30 nM. `COc1cc(N2Cc3ccc(Sc4ccc(Cl)cc4)nc3C2=O)ccc1OCCN1CCCC1` registered an IC50 in data set [5] of 40 nM.

On to `COc1cc(N2Cc3ccc(Sc4ccc(C)cc4)nc3C2=O)ccc1OCCN1CCCC1`, for which the 50% inhibitory concentration (IC50) in [5] worked out at 60 nM. Same read-out and setting: the value for `COc1ccc(Sc2ccc3c(n2)C(=O)N(c2ccc(OCCN4CCCC4)c(OC)c2)C3)cc1` was 100 nM; that for `COc1cc(N2Cc3ccc(Sc4ccc(F)cc4F)nc3C2=O)ccc1OCCN1CCCC1` was 60 nM; that for `COc1cc(N2Cc3ccc(Sc4ccc(F)c(F)c4)nc3C2=O)ccc1OCCN1CCCC1` was 50 nM.

In turn, `COc1cc(N2Cc3ccc(Sc4ccc(F)cc4Cl)nc3C2=O)ccc1OCCN1CCCC1` showed an IC50 in [5] of 80 nM. As for `COc1cc(N2Cc3ccc(Sc4ccc(F)c(Cl)c4)nc3C2=O)ccc1OCCN1CCCC1`, the IC50 in data set [5] was 50 nM.

Turning to `COc1cc(N2Cc3ccc(-c4ccc(C(C)(C)C)cc4)nc3C2=O)ccc1OCCN1CCCC1`, in [5], the concentration for half-maximal inhibition (IC50) turned out to be 320 nM. The same measure, in the same setting: the figure for `COc1cc(N2Cc3ccc(-c4cccc(C)c4C)nc3C2=O)ccc1OCCN1CCCC1` is 190 nM; for `COc1cc(N2Cc3ccc(-c4cc(C)ccc4C)nc3C2=O)ccc1OCCN1CCCC1` it is 300 nM; for `COc1cc(N2Cc3ccc(-c4ccc(C)c(C)c4)nc3C2=O)ccc1OCCN1CCCC1` it is 180 nM. On the same count and under the same terms, the value for `COc1cc(N2Cc3ccc(Cc4ccccc4)nc3C2=O)ccc1OCCN1CCCC1` was 70 nM. In data set [5], `COc1cc(N2Cc3ccc(Cc4ccccc4C)nc3C2=O)ccc1OCCN1CCCC1` yielded an IC50 of 720 nM. On to `COc1cc(N2Cc3ccc(Cc4cccc(F)c4)nc3C2=O)ccc1OCCN1CCCC1`, for which, in [5], the IC50 was 410 nM. `COc1cc(N2Cc3ccc(Cc4ccc(F)cc4)nc3C2=O)ccc1OCCN1CCCC1` showed an IC50 in data set [5] of 80 nM.

In data set [5], `COc1cc(N2Cc3ccc(Cc4ccc(Cl)cc4)nc3C2=O)ccc1OCCN1CCCC1` yielded an IC50 of 120 nM.

For `COc1cc(N2Cc3ccc(Cc4ccc(C)cc4)nc3C2=O)ccc1OCCN1CCCC1`, the IC50 in data set [5] came to 160 nM. The same measure, in the same setting: the value for `COc1cc(N2Cc3ccc(Cc4ccc(C(C)(C)C)cc4)nc3C2=O)ccc1OCCN1CCCC1` was 1910 nM; that for `COc1cc(N2Cc3ccc(-c4ccccc4F)nc3C2=O)ccc1OCCN1CCCC1` was 4130 nM. `COc1cc(N2Cc3ccc(-c4ccc(F)cc4)nc3C2=O)ccc1OCCN1CCCC1` displayed an IC50 in [5] of 3100 nM. Regarding `COc1cc(N2Cc3ccc(-c4ccc(C(F)(F)F)cc4)nc3C2=O)ccc1OCCN1CCCC1`, in [5], the IC50 was 540 nM. This IC50 lies about 5.7-fold lower than the previous one. Same read-out and setting: the figure for `COc1cc(N2Cc3ccc(-c4ccc(C#N)cc4)nc3C2=O)ccc1OCCN1CCCC1` is 10000 nM; for `COc1cc(N2Cc3ccc(-c4ccccc4C)nc3C2=O)ccc1OCCN1CCCC1` it is 1040 nM; for `COc1cc(N2Cc3ccc(-c4ccc(C)cc4)nc3C2=O)ccc1OCCN1CCCC1` it is 80 nM. On the same count and under the same terms, the value for `CCc1ccccc1-c1ccc2c(n1)C(=O)N(c1ccc(OCCN3CCCC3)c(OC)c1)C2` was 2000 nM. On the same count and under the same terms, the figure for `CCc1ccc(-c2ccc3c(n2)C(=O)N(c2ccc(OCCN4CCCC4)c(OC)c2)C3)cc1` is 50 nM. Turning to `CCCc1ccc(-c2ccc3c(n2)C(=O)N(c2ccc(OCCN4CCCC4)c(OC)c2)C3)cc1`, the IC50 in [5] stood at 210 nM. Take `CCCCc1ccc(-c2ccc3c(n2)C(=O)N(c2ccc(OCCN4CCCC4)c(OC)c2)C3)cc1`: in data set [5], the IC50 came to 2780 nM. Same read-out and setting: the value for `COc1cc(N2Cc3ccc(-c4ccc(C(C)C)cc4)nc3C2=O)ccc1OCCN1CCCC1` was 90 nM; that for `C=Cc1ccc(-c2ccc3c(n2)C(=O)N(c2ccc(OCCN4CCCC4)c(OC)c2)C3)cc1` was 130 nM.

Compound `COc1cccc(-c2ccc3c(n2)C(=O)N(c2ccc(OCCN4CCCC4)c(OC)c2)C3)c1` returned an IC50 in data set [5] of 2010 nM. Same read-out and setting: the value for `COc1ccc(-c2ccc3c(n2)C(=O)N(c2ccc(OCCN4CCCC4)c(OC)c2)C3)cc1` was 340 nM; that for `COc1cc(N2Cc3ccc(-c4ccccc4Cl)nc3C2=O)ccc1OCCN1CCCC1` was 510 nM; that for `COc1cc(N2Cc3ccc(-c4cccc(Cl)c4)nc3C2=O)ccc1OCCN1CCCC1` was 5650 nM. On the same count and under the same terms, the value for `COc1cc(N2Cc3ccc(-c4ccc(Cl)cc4)nc3C2=O)ccc1OCCN1CCCC1` was 440 nM; that for `COc1cc(N2Cc3ccc(-c4ccccc4)nc3C2=O)ccc1OCCN1CCCC1` was 10000 nM.

Compound `COc1cc(N2Cc3ccc(-c4ccccc4OC)nc3C2=O)ccc1OCCN1CCCC1` displayed an IC50 in data set [5] of 7110 nM.
